Data: ChEMBL document CHEMBL4706553, “Discovery of potent small molecule PROTACs targeting mutant EGFR” (Eur J Med Chem, 2020)
The source made the active and inactive calls. The calls are words filed in the database; no cut-off is given here.

Assays:
Format in all cases: cell-based
[1] = tested on: von Hippel-Lindau disease tumor suppressor/Epidermal growth factor receptor (Homo sapiens), P00533+P40337 [L858R,T790M]; test: Protac activity at VHL/EGFR L858R/T790M mutant in human H1975 cells assessed as maximal induction of degradation of EGFR incubated for 48 hrs by Western blot analysis relative to control; conditions: NCI-H1975
von Hippel-Lindau disease tumor suppressor/Epidermal growth factor receptor (Homo sapiens), P00533+P40337 [L858R,T790M], sequence (P00533 whole entry T790M/L858R): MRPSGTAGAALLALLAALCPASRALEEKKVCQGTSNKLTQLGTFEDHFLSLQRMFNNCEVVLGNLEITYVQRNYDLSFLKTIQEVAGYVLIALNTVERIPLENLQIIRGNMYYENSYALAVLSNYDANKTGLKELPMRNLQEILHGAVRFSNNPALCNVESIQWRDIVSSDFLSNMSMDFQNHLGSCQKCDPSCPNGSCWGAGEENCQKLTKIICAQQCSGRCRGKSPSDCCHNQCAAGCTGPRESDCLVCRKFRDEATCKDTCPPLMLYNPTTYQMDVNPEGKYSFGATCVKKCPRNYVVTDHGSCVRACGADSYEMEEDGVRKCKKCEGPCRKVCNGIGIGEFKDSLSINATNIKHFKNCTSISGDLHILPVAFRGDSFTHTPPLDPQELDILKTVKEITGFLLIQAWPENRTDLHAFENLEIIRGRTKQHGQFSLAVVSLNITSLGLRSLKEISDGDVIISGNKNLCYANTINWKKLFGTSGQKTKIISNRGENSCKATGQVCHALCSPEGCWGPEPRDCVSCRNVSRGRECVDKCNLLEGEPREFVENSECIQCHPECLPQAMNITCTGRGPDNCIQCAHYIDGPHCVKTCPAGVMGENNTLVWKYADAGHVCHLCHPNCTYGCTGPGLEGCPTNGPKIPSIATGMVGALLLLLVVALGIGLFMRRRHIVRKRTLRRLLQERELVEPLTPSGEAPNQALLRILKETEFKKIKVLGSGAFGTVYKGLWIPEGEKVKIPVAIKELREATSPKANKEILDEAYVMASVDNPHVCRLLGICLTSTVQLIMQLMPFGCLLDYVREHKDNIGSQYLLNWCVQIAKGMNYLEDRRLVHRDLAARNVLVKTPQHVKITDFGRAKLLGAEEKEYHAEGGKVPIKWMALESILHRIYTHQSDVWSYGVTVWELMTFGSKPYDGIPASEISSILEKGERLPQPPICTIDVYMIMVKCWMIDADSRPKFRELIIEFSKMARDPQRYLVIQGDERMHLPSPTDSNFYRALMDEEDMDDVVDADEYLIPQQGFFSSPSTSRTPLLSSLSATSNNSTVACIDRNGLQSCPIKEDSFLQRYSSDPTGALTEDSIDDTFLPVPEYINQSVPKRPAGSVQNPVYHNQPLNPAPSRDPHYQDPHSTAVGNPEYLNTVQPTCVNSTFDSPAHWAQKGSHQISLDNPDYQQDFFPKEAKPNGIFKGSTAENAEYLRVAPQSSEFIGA
von Hippel-Lindau disease tumor suppressor/Epidermal growth factor receptor (Homo sapiens), P00533+P40337 [L858R,T790M], sequence (P40337 whole entry partner): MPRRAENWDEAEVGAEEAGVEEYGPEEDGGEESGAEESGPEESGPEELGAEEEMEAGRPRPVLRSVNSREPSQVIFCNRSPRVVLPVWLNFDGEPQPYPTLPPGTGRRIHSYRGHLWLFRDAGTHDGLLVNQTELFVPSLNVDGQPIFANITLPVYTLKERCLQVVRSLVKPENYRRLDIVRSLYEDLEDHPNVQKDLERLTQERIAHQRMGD
Method in brief: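 H1975 cells exposed to the stated concentrations for 48 h. EGFR by Western blot; n = 3. DC₅₀ by nonlinear regression, log(inhibitor) vs response.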

[2] = tested on: von Hippel-Lindau disease tumor suppressor/Epidermal growth factor receptor (Homo sapiens), P00533+P40337 [UNDEFINED MUTATION]; test: Protac activity at VHL/EGFR del19 mutant in human HCC827 cells assessed as induction of EGFR degradation at 33 nM by Western blot analysis; conditions: time 12-72 hrs, TDE = time-dependent effect
von Hippel-Lindau disease tumor suppressor/Epidermal growth factor receptor (Homo sapiens), P00533+P40337 [UNDEFINED MUTATION], sequence (P00533 whole entry, looked up, stated change not applied): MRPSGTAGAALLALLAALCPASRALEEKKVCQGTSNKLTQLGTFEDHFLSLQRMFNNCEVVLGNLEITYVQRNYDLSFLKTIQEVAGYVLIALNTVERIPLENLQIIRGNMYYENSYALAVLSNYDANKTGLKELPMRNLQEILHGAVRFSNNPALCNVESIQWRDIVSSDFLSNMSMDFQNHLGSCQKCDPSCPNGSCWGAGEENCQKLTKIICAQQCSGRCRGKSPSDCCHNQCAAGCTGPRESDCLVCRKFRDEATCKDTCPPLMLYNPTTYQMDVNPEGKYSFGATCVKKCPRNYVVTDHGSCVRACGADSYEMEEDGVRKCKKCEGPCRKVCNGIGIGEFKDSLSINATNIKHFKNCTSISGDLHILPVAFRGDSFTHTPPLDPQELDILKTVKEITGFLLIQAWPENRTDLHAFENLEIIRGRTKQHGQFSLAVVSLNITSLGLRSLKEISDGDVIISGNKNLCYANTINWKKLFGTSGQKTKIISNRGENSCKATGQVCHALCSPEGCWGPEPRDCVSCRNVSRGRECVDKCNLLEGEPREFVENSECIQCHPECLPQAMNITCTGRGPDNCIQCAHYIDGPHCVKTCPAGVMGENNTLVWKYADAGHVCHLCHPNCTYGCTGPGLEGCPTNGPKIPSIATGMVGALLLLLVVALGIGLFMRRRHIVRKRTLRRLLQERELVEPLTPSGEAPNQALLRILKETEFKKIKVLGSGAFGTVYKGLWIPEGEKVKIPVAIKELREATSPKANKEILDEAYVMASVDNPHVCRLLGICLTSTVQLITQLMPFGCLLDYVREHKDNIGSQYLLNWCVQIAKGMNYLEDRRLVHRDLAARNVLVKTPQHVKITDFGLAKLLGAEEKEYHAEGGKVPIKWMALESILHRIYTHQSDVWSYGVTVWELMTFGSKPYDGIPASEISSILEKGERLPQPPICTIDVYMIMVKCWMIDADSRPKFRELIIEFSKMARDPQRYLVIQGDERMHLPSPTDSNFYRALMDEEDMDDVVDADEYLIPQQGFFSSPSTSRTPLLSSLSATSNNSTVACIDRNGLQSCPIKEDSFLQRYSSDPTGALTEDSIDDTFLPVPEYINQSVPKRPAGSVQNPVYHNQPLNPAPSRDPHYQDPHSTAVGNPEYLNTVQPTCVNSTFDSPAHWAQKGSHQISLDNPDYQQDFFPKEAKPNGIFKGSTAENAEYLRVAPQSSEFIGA
von Hippel-Lindau disease tumor suppressor/Epidermal growth factor receptor (Homo sapiens), P00533+P40337 [UNDEFINED MUTATION], sequence (P40337 whole entry, looked up, stated change not applied): as the sequence (P40337 whole entry partner) above
Method in brief: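 Time course in HCC827 cells at 33 nM, with protein harvested at each stated time point. EGFR^del19 detected by Western blot.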

[3] = tested on: von Hippel-Lindau disease tumor suppressor/Epidermal growth factor receptor (Homo sapiens), P00533+P40337 [UNDEFINED MUTATION]; test: Protac activity at VHL/EGFR del19 mutant in human HCC827 cells assessed as induction of EGFR degradation by measuring reduction in Akt phosphorylation at 3 nM incubated for 48 hrs by Western blot analysis
Method in brief: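 HCC827 or H1975 cells treated at the stated concentrations for 48 h. Lysates probed by Western blot for EGFR, P-EGFR, Akt and P-Akt (each 1:1000); n = 2.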

[4] = tested on: von Hippel-Lindau disease tumor suppressor/Epidermal growth factor receptor (Homo sapiens), P00533+P40337 [UNDEFINED MUTATION]; test: Protac activity at VHL/EGFR del19 mutant in human HCC827 cells assessed as induction of EGFR degradation at 0.1 to 0.3 nM precultured in medium without FBS followed by incubation with compound for 16 hrs by Western blot analysis; conditions: dose 0.1-0.3 nM
Method in brief: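 HCC827 or H1975 cells precultured 8 h in medium with or without FBS, then treated at the stated concentrations for 16 h. EGFR protein by Western blot; n = 3.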

[5] = tested on: von Hippel-Lindau disease tumor suppressor/Epidermal growth factor receptor (Homo sapiens), P00533+P40337 [UNDEFINED MUTATION]; test: Protac activity at VHL/EGFR del19 mutant in human HCC827 cells assessed as induction of EGFR degradation at 33 nM incubated for 24 hrs measured following drug wash-out for 24 hrs by Western blot analysis
Method in brief: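 HCC827 cells (RPMI-1640, 10% heat-inactivated FBS, 1% sodium pyruvate, 1% glutamine, 37 °C, 5% CO₂) treated at 33 nM for 24 h. Medium then replaced with compound-free medium, and protein harvested at the stated times. EGFR read by Western blot; n = 2.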

For `Cc1ncsc1-c1ccc(CNC(=O)[C@@H]2C[C@@H](O)CN2C(=O)[C@@H](NC(=O)CCCCCCN2CCN(c3ccc(Nc4ncc5nc(Nc6ccccc6)n(C6CCCC6)c5n4)cc3)CC2)C(C)(C)C)cc1`, the Emax [1] was 90.3%, the Activity [2] was “Tde” and the Activity [3] was “Active”. For the same compound, the Activity [4] was “Active” and the Activity [5] was “Active”.
